Several values for one entry are separate records, joined by “and”; a condition that tells them apart may be missing. Equal values may be shown once.

The subject of data set [1] is Nrf2. Briefly: ARE-luciferase reporter assay in HepG2-ARE cells. The data set is classed as cell-based. Particulars: 24 h, 0–25 μM, (−) = concentration range tested did not quadruple Nrf2 activation.
For data set [2], the system named is AhR. Briefly: AhR-luciferase. The data set is classed as cell-based, mouse. Particulars: for AhR activation CQ (concentration of quadrupling): H1L6.1c3 cells, luciferase fold vs DMSO normalized to viability.
Data set [3] concerns HepG2-ARE cells. Nature of the data set: MTT cell viability assay in HepG2-ARE cells. The class given is cell-based. Particulars: read-out: Nrf2 activation IC50 (cell viability reduced by half).
Data set [4] concerns H1L6.1c3 cells. Nature of the data set: MTT cell viability assay in H1L6.1c3 cells. Particulars: for IC50: Mus musculus, read-out: AhR activation IC50 (cell viability reduced by half).
The subject of data set [5] is occludin. Nature of the data set: Occludin tight junction protein level, immunoblot in HT-29 cells. The data set is classed as cell-based, human. The note with it: HT-29, GarD 0–25 μM, 24 h.
For data set [6], the system named is Nrf2. Nature of the data set: Total Nrf2 protein level, immunoblot of HT-29 whole cell lysates. Particulars: GarD 0–25 μM, 24 h. The data set is classed as cell-based, human. In a few lines: (§1)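 HT-29 cells treated for 24 h with test compound, tBHQ 50 μM or FICZ 0.5 μM as references. Densities were normalised to β-actin. Mean ± SD of triplicate experiments; one-way ANOVA with Tukey test, P ≤ 0.05.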

Data set [7] deals with Nrf2. Briefly: Nrf2 nuclear translocation, immunoblot of nuclear proteins in HT-29 cells. The class given is cell-based, human. Particulars: HT-29, 1 h; GarD 12.5 μM, tBHQ 50 μM. An outline of the steps: (§2)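 HT-29 cells exposed to test compound at 12.5 μM, with tBHQ 50 μM or FICZ 0.5 μM as reference activators, over a 6-h time course. Cytosolic and nuclear fractions were collected at set time points, quantified by BCA, and resolved by SDS-PAGE. Blots were probed for AhR or Nrf2, with densities normalised to β-actin or lamin A/C. At least three independent experiments; mean ± SD.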

Data set [8] relates to HT-29 monolayers. Nature of the data set: In vitro permeability assay of FITC-dextran through HT-29 monolayers. The note with it: HT-29 transwell, GarD 6.25 or 12.5 μM pretreatment 6 h, 100 μM tBHP 16 h. The class given is cell-based, human. In a few lines:
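HT-29 cells seeded at 1.5 × 10^5 cells/cm2 on transwell inserts and differentiated; only monolayers with TEER above 200 […] were used. Test compound was added apically for 6 h, then 100 μM tBHP for 16 h. Apical 4 kDa FITC-dextran (0.5 mg mL−1 in HBSS/HEPES), HBSS basolateral. Basolateral samples at 0.5–4 h read at 485/530 nm; % of control.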

For data set [9], the system named is ZO-1. Nature of the data set: ZO-1 tight junction protein level, immunoblot in HT-29 cells. The class given is cell-based, human. Particulars: HT-29, GarD 0–25 μM, 24 h.
Data set [10] has as its system heme oxygenase-1 (HO-1). Briefly: HO-1 protein level, immunoblot of HT-29 whole cell lysates. The data set is classed as cell-based, human. Particulars: GarD 0–25 μM, 24 h. In a few lines: as §1
The subject of data set [11] is AhR. Briefly: AhR nuclear translocation, immunoblot of nuclear proteins in HT-29 cells. The class given is cell-based, human. Particulars: HT-29, 1 h; GarD 12.5 μM, FICZ 0.5 μM. In a few lines: as §2
Data set [12] has as its system HT-29 cells. Nature of the data set: tBHP-induced ROS production. The data set is classed as cell-based, human.
The subject of data set [13] is HT-29 cells. Nature of the data set: Total intracellular ROS. The class given is cell-based, human. The note with it: HT-29, 12 h; GarD 25 μM, tBHP 25 μM (positive control).
Data set [14] concerns ZO-1. Briefly: ZO-1 immunofluorescence microscopy in HT-29 cells. The data set is classed as cell-based, human.
In data set [15] the test system is ZO-2, ZO-3, claudin-1 and claudin-4. Nature of the data set: Other TJ proteins, immunoblot in HT-29 cells. The data set is classed as cell-based, human. Particulars: HT-29, GarD 0–25 μM, data not shown.
The test system of data set [16] is AhR. Briefly: AhR protein level, immunoblot of HT-29 cell lysates. The note with it: HT-29, 24 h; GarD 12.5 μM, FICZ 500 nM. The class given is cell-based, human. In a few lines: as §1
In data set [17] the test system is Cyp1a1. Nature of the data set: Cyp1a1 protein level, immunoblot of HT-29 cell lysates. The note with it: HT-29, 24 h; GarD 12.5 μM, FICZ 500 nM. The data set is classed as cell-based, human. In a few lines:
as §1

Data set [18] concerns Nrf2. The note with it: HT-29 cells, 10 μM; cited from earlier work.
Data set [19] relates to claudin-1. Briefly: tBHP oxidative stress-induced TJ disruption, claudin-1 immunoblot in HT-29 cells. The data set is classed as cell-based, human. Particulars: HT-29, tBHP 50 μM, 16 h.
For data set [20], the system named is occludin. Briefly: tBHP oxidative stress-induced TJ disruption, occludin immunoblot in HT-29 cells. The class given is cell-based, human. Particulars: HT-29, tBHP 50 μM, 16 h.
For data set [21], the system named is ZO-1. Nature of the data set: tBHP oxidative stress-induced TJ disruption, ZO-1 immunoblot in HT-29 cells. The class given is cell-based, human. Particulars: HT-29, tBHP 50 μM, 16 h.

Turning to `CC(C)=CCc1c(O)c(CC=C(C)C)c2oc3c(O)cccc3c(=O)c2c1O` [Compound 1, 8-desoxygartanin], in data set [1], the “Nrf2 activation CQ (concentration of quadrupling)” value (from here on “Nrf2 activation CQ”) was determined as 22.19 ± 1.24 µM. Further, the “AhR activation CQ (concentration of quadrupling)” value (“AhR activation CQ” for short) in data set [2] (24 h) is 0.162 ± 0.001 µM.
For the compound `CC(C)=CCc1c(O)c(CC=C(C)C)c2oc3c(O)ccc(O)c3c(=O)c2c1O` [Compound 2, gartanin], the “Nrf2 activation CQ” value in data set [1] was 9.4 µM and 9.43 ± 1.90 µM. For the same compound, the 50% inhibitory concentration (IC50) was 63.6 ± 1.94 µM in data set [3] and 36.5 ± 0.71 µM in data set [4].
Turning to `COc1c(O)cc2oc3cc(O)c(CC=C(C)C)c(O)c3c(=O)c2c1CC=C(C)C` [Compound 3, α-mangostin], the “Nrf2 activation CQ” value in [1] was 16.25 ± 0.46 µM.
As for `COc1cc2oc3cc(O)c(OC)c(CC=C(C)C)c3c(=O)c2c(O)c1CC=C(C)C` [Compound 5, β-mangostin], the “CQ value relative to the rest of the compounds” value in data set [2] (AhR activation, H1L6 cells) is given as 10–36 times higher. The “AhR activation CQ” value in data set [2] (24 h) is 5.125 ± 0.006 µM.
In the case of `COc1c(O)cc2oc3cc(O)c(CC=C(C)C)c(O)c3c(=O)c2c1CCC(C)(C)O` [Compound 6, garcinone D], in data set [5], the “increase in occludin protein relative to untreated controls” value is 22–91%. Further, the “Nrf2 activation CQ” value in data set [1] was 8.0 µM and 8.08 ± 0.07 µM. The “increase in total Nrf2 protein vs control” value in [6] stood at 40%. The “nuclear Nrf2 level” value in data set [7] is given as 1.9 fold greater than the control. In data set [8], the “tBHP induced leakage of FITC-dextran” value is “dose-dependently inhibited”. The “increase in ZO-1 protein relative to untreated controls” value in [9] is 34–83%. Also, the “increase in HO-1 protein vs control” value in data set [10] is given as 37%. Also, the “nuclear AhR accumulation (peak)” value in data set [11] is on record as 3.8 fold increase vs control. Further, the “suppression of tBHP-induced ROS production vs tBHP” value in [12] (HT-29, GarD pretreatment (0–25 μM, 6 h), dose-dependent) is listed as 25 to 68%. Also, the IC50 was 38.5 ± 7.27 µM in data set [3] and above 100 µM in data set [4]. The “ROS level (DCF fluorescence) relative to untreated control” value in [13] was determined as 2 fold. Besides, the “AhR activation IC50 (cell viability reduced by half)” value in [4] (H1L6 cells, MTT, max 100 μM, (−) = did not exhibit >50% cell toxicity at the concentration range tested) is “without exhibiting >50% H1L6 cell toxicity”. Further, the “AhR activation CQ” value in data set [2] (24 h) was 0.142 µM and 0.142 ± 0.008 µM. For the same compound, in [14] (HT-29, 2-h pre-treatment GarD 12.5 μM, co-incubation with tBHP 16 h), the “ZO-1 intensity lost to tBHP treatment rescued” value is reported as 45%. The “inducing effect on other TJ proteins (ZO-2, ZO-3, claudin-1, claudin-4)” value in data set [15] is “no inducing effect”.
Consider `CC(C)=CCc1c(O)cc2oc3cc(O)c(O)c(CC=C(C)C)c3c(=O)c2c1O` [Compound 7, γ-mangostin], for which, in data set [1], the “Nrf2 activation CQ” value worked out at 14.93 ± 0.10 µM.
For `O=Cc1c2[nH]c3ccccc3c2cc2[nH]c3ccccc3c12` [FICZ, 6-formylindolo[3,2-b] carbazole, reference compound], the “increase in AhR protein” value in [16] amounted to 2.8 fold. In addition, the “nuclear AhR accumulation (peak)” value in data set [11] is listed as 4.6 fold increase vs control. Moreover, in data set [17], the “increase in Cyp1a1 protein” value worked out at 3.5 fold. In addition, the “increase of luminescence signal” value in data set [2] (FICZ 500 nM, 24 h, H1L6 cells) is 43 fold of control.
For the compound `C[S+]([O-])CCCCN=C=S` (stereo not shown) [sulforaphane], in data set [18], the “induction of Nrf2 relative to the control” value is 200%.
As to `CC(C)(C)OO` [tBHP, tert-butyl hydroperoxide, reference compound], the “increase in total ROS levels relative to controls” value in data set [12] (HT-29, 2 mM tBHP, 4 h) is listed as 2 fold. The “ROS level (DCF fluorescence) relative to untreated control” value in [13] was found to be 4 fold. Moreover, in data set [19], the “reduction in claudin-1 compared to untreated controls” value was found to be 48%. In addition, the “reduction in occludin compared to untreated controls” value in data set [20] is 28%. In addition, the ZO-1 fluorescence intensity in [14] (HT-29, tBHP 50 μM, 16 h) is listed as 45 % of the control. For the same compound, the “reduction in ZO-1 compared to untreated controls” value in data set [21] is 68%.
As to `CC(C)(C)c1cc(O)ccc1O` [tBHQ, tert-butyl hydroquinone, reference compound], the “nuclear Nrf2 level” value in data set [7] is on record as “Nuclear translocation of Nrf2 was also demonstrated”.

These data come from article PMC8647718 (Free radical biology & medicine, 2020).
